Measured values gathered from unrelated publications.
Protocols differ between the studies behind these lines.
Target: Serine/threonine-protein kinase Nek7 (NEK7, Homo sapiens, UniProt Q8TDX7)

SMILES	observed	mode	technique	cells	concentration	measurement	result
C[C@@]1(Cc2ccc(C#N)cc2)C(=O)N(c2cc(Cl)cc(Cl)c2)c2ncc(C(=O)NC3(c4nc(C5CCC5)no4)CC3)n21	cell-free assay	–	competition with immobilised ligand	–	1 µM	remaining binding	100%
Cn1c2c(c3ccc(Cl)c(Cl)c31)C(C#N)C(C)(C)NC2=O (stereo not shown)	thermal stability	–	DSF	–	10 µM	ΔTm	-0.6 °C
O=C(Nc1cnn(-c2csc(C(=O)NC3COC3)c2)c1)Nc1c(F)cccc1Cl	enzyme activity	inhibitor	–	–	5 µM	remaining activity	88.1%
CCN1CCC2(CC1)NC(=O)c1c(c3ccc(Cl)c(Cl)c3n1C)C2C#N (racemic)	thermal stability	–	DSF	–	10 µM	ΔTm	-0.2 °C
Nc1ncnc2occ(-c3ccc(NC(=O)Nc4cc(C(F)(F)F)ccc4F)cc3)c12	cell-free assay	inhibitor	–	–	20 µM	remaining signal	4%
CS(=O)(=O)CCNCc1ccc(-c2ccc3ncnc(Nc4ccc(OCc5cccc(F)c5)c(Cl)c4)c3c2)o1	cell-free assay	–	–	–	0.5 µM	remaining signal	98.7%
Nc1c(C(=O)NCc2ccc(C(=O)NCCCC3CCCCC3)cc2)cnn1-c1ccccc1	cell-free assay	–	competition with immobilised ligand	–	0.1 µM	remaining binding	99%
CC(C)(C)c1nc2c(s1)c1nc(N)ncc1c1ccc(NS(=O)(=O)c3c(F)cccc3F)c(F)c12	enzyme activity	inhibitor	radiometric	–	1 µM	remaining activity	27%
CCN(CC)CCNC(=O)c1c(C)[nH]c(/C=C2\C(=O)Nc3ccc(F)cc32)c1C	enzyme activity	inhibitor	–	–	10 µM	inhibition	-6%
CN1CCC2(CC1)NC(=O)c1c(c3ccc(Cl)c(Cl)c3n1C)C2C#N (racemic)	thermal stability	–	DSF	–	10 µM	ΔTm	-0.4 °C
N#CCCc1ccc2c(c1)-c1[nH]c3ccc([N+](=O)[O-])cc3c1CC(=O)N2	cell-free assay	–	–	–	0.5 µM	remaining signal	87.4%
O=C1NC(c2ccccn2)Sc2ccccc21 (stereo not shown)	cell-free assay	–	competition with immobilised ligand	–	1 µM	remaining binding	68%
c1ccc(CNc2nc(N3CCOc4ccccc43)nc3c2CCCC3)cc1	target engagement in cells	inhibitor	chemoproteomics	–	20 mM	inhibition	-6%
N#Cc1ccc(Nc2ccc3[nH]c(=O)[nH]c3c2)c(Cl)c1	cell-free assay	–	competition with immobilised ligand	–	1 µM	remaining binding	100%
CCN1CCN(Cc2ccc(NC(=O)c3ccc(C)c(Oc4ccnc5[nH]ccc45)c3)cc2C(F)(F)F)CC1	target engagement in cells	inhibitor	chemoproteomics	A-375	5 µM	inhibition	0.277%
O=C(Nc1cnn(-c2csc(C(=O)NC3COC3)c2)c1)Nc1ccccc1Cl	enzyme activity	inhibitor	–	–	5 µM	remaining activity	102%

SMILES	observed	mode	technique	cells	concentration	measurement	result
CNC(=O)c1cc(Oc2ccc(NC(=O)Nc3ccc(Cl)c(C(F)(F)F)c3)cc2)ccn1	enzyme activity	inhibitor	–	–	10 µM	inhibition	-7%
CCCOc1ccc(OC)c(F)c1C(=O)c1ccc(C(=O)N[C@@H]2CNC[C@H]2NC(=O)c2ccc3[nH]ncc3c2)cc1	enzyme activity	inhibitor	–	–	10 µM	remaining activity	96%
CCN(CC)c1ccc(C2=NNC(=O)CC2C)cc1[N+](=O)[O-] (stereo not shown)	enzyme activity	inhibitor	–	–	10 µM	remaining activity	107%
Cc1ccc(Nc2nccc(N(C)c3ccc4c(C)n(C)nc4c3)n2)cc1S(N)(=O)=O	enzyme activity	inhibitor	–	–	0.3 µM	inhibition	-6%
CC1(C)NC(=O)c2[nH]c3c(Cl)c(Cl)ccc3c2C1C#N (stereo not shown)	thermal stability	–	DSF	–	10 µM	ΔTm	-0.4 °C
CC(C)(O)[C@H]1CC[C@H](Nc2ccc3ncc(-c4cccc(C(F)(F)F)c4)n3n2)CC1	enzyme activity	inhibitor	–	–	1 µM	remaining activity	93.6%
Cc1noc([C@H]2C[C@@H](c3ccc(C(F)(F)F)cc3)CN(C(=O)N3CCS(=O)(=O)C3)C2)n1	cell-free assay	–	competition with immobilised ligand	–	1 µM	remaining binding	100%
CC/C(=N\NC(=O)NCc1cccc(O)c1)c1ccc(O)c(C)c1O	enzyme activity	inhibitor	–	–	0.1 µM	inhibition	6.5%
CN([C@@H]1CCc2c(CC(=O)O)c3cc(S(C)(=O)=O)ccc3n2C1)S(=O)(=O)c1ccc(F)cc1	cell-free assay	–	competition with immobilised ligand	–	1 µM	remaining binding	98%
O=C1Nc2ccc(Cl)cc2C1=Cc1cc(Cl)c(O)c(Cl)c1	cell-free assay	–	–	–	0.5 µM	remaining signal	100%
Cc1ccc(C(=O)Nc2ccc(CN3CCN(C)CC3)c(C(F)(F)F)c2)cc1C#Cc1cnc2cccnn12	enzyme activity	inhibitor	–	–	23.5 nM	remaining activity	93%
Cn1c2c(c3ccc(Cl)c(Cl)c31)C(C#N)C1(CCN(C(=O)OC(C)(C)C)CC1)NC2=O (racemic)	thermal stability	–	DSF	–	10 µM	ΔTm	0 °C
CN1CCN(c2cnc3c(C4CCN(C(=O)c5ccc(OC(F)(F)F)cc5N)CC4)ncnc3c2)CC1	cell-free assay	–	competition with immobilised ligand	–	1 µM	remaining binding	100%
Cn1c2c(c3ccc(Cl)c(Cl)c31)C(C#N)C1(CCOCC1)NC2=O (stereo not shown)	thermal stability	–	DSF	–	10 µM	ΔTm	-0.5 °C
C[C@@H](c1cccc(C#N)c1)n1cc(Cl)cc(C(N)=O)c1=N	cell-free assay	–	competition with immobilised ligand	–	1 µM	remaining binding	89%
